The list is not random: actives were taken first. Their share in the collection is about 2.6%.
rRNA inh HTS – reduced GFP signal of wild-type E. coli, primary screen, bacterial rRNA inhibitor project, GFP/RFP fluorescence, OD600, single point | 350,000 compounds, 1.6% hits | GFP signal change (wild-type ribosome), % (concentration not given with the values) | E. coli WT GFP vs humanized-ribosome RFP mutants, 24 h; stronger effect = lower value; DMSO median 0, no signal -100 | AID 720706, 2013;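 active = significant combined selectivity score with lowered wild-type GFP, culture density cut under 30%, mutant RFP and density less affected; inactive = any of these conditions unmet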
MLL AF4-AF9 inh – inhibitors of AF4 peptide binding to AF9, primary screen, biochemical, AlphaScreen, biotin-AF4 peptide, FLAG-AF9, single point. AID 651704, 2012. 350,000 compounds, 0.47% hits. Protein AF-9 (Homo sapiens), P42568. inhibition, % at 10 µM;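 active = every replicate reaching a set inhibition limit, whatever the replicate mean, cut at about 25% in these data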
RAD52 inh – RAD52 DNA annealing inhibitors, primary screen, biochemical, FRET, single point, set 2; inhibition, % at 18.7 µM; AID 651710, 2012; 360,000 compounds, 0.46% hits; DNA repair protein RAD52 homolog (Homo sapiens), P43351; recombinant RAD52 DNA annealing, FRET fluorescence;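 active = every replicate showing at least 50% inhibition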
Target sequence (P43351 whole entry, looked up): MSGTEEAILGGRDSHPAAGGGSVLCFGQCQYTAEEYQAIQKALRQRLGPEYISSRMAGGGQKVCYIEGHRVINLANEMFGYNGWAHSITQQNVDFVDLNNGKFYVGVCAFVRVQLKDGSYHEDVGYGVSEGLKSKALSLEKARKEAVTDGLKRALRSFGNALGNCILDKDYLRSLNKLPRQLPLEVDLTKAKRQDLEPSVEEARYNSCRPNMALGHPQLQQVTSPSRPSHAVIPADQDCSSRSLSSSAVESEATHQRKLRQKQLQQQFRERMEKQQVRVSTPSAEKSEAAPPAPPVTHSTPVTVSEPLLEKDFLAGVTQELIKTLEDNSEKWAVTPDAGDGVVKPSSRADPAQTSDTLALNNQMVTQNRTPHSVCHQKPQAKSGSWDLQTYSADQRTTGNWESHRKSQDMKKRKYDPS
RAD54 branch – inhibitors of human RAD54 branch migration, primary screen, biochemical, fluorescence, single point; AID 602329, 2012; inhibition, % at 10.4 µM; RAD54 Holliday junction branch migration, FAM/BHQ fluorescence; DNA repair and recombination protein RAD54-like (Homo sapiens), Q92698; 360,000 compounds, 0.14% hits;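 active = mean normalized replicate activity at least 40 and at least half of replicates scoring 40 or more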;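 note: inhibitors cause a drop in the FAM fluorescence signal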
E-selectin induc – E-selectin induction in HUVECs, primary screen, imaging, HUVEC, immunofluorescence imaging, single point; normalized: neutral wells 0, TNF-alpha wells 100; activation, % at 7.58 µM; 260,000 compounds, 0.37% hits; AID 686992, 2013;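 active = mean E-selectin-positive cell signal at least 10% of the positive control, reached in at least 60% of replicates, without over 20% cell loss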
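material = human umbilical vein endothelial cells (HUVEC), E-selectin induction | quantity = 3,000 cells/well | medium = EGM-2 growth medium on 0.1% gelatin-coated wells | technique = immunofluorescence imaging | read-out basis = % PE-positive cells | control set = TNF-alpha positive control, DMSO neutral control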
INS-1E GSIS act – GLuc luminescence reporter in INS-1E cells, primary screen for activators of glucose-dependent secretion of insulin; AID 743287, 2014; INS-1E GLuc reporter insulin secretion, 2-3 h; activation, % at 16.6 µM; 370,000 compounds, 0.61% hits;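 active = lowest replicate activation of at least 40%, so every replicate reaches that level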
A number is an active result; - = inactive; . = no result given.

SMILES	rRNA inh HTS	MLL AF4-AF9 inh	RAD52 inh	RAD54 branch	E-selectin induc	INS-1E GSIS act
CSc1nc(N2CCN(c3ccccc3Cl)CC2)c2ccccc2n1	-	-	-	-	-	-
CCn1nc2cc(C(=O)NCCc3cccs3)ccc2c1OC	-	26	-	-	-	.
CCS(=O)(=O)Nc1ccc(-c2cc(-c3ccccc3)c3cc(C)ccc3n2)cc1	.	.	.	.	-	110
CO[C@H]1CN(C)C(=O)c2cc(NC(=O)C3CCC3)ccc2OC[C@@H](C)N(Cc2ccc(F)cc2)C[C@@H]1C	-	-	-	-	-	-
C1CCCCCC(=NNc2nn[nH]n2)CCCCC1	-	-	-	-	67	-
CO[C@H]1CN(C)C(=O)c2ccc(NC(=O)C3CCOCC3)cc2OC[C@@H](C)N(Cc2nccs2)C[C@H]1C	-	-	-	-	-	-
CCNC(=S)SCCOc1ccccc1C	-33.9	-	-	-	-	-
CC(C)(C)S(=O)(=O)c1cnc(-c2cnccn2)nc1N	-	-	-	-	46.0	-
O=C(C[C@H]1CC[C@H]2[C@@H](COC[C@@H](O)CN2S(=O)(=O)c2ccc(F)cc2)O1)NCC1CCCCC1	-	-	-	-	-	-
O=C(CSc1ccc(Cl)cc1)Nc1ccc(-c2nc3ccccc3[nH]2)cc1	.	.	.	-	-	105.6
C[C@H](CO)N1C[C@H](C)[C@H](CN(C)S(C)(=O)=O)OCCCC[C@H](C)Oc2ccc(NS(=O)(=O)c3ccc(F)cc3)cc2C1=O	-	-	-	-	-	-
C#CCOCCOCCOCCNc1nc(N2CCN(C(=O)[C@H]([C@@H](C)CC)n3cc([C@@H](N)CC(C)C)nn3)CC2)nc(N2CCN(C(=O)[C@H](Cc3ccc(O)cc3)n3cc([C@@H](N)CC(C)C)nn3)CC2)n1	-	28.2	-	.	-	-
CCCCCc1c(-c2ccc(F)cc2F)ncn1CCc1ccccc1OC	-	-	-	.	-	104
COc1ccc(CNC(=O)COC(=O)c2cc(C)nc3ccccc23)cc1	-	-	-	-	-	46
CC(=O)Nc1cccc(OCCCOc2ccc([N+](=O)[O-])cc2)c1	-	-	-	.	-	-
CC(C)c1c(C(=O)N/N=C/c2cccc3ccccc23)nnn1-c1nonc1N	-	-	-	-	.	75
COc1cc(NC(=O)C(c2ccccc2)c2ccccc2)c(C(=O)O)cc1OC	-23.6	-	-	-	.	.
COc1ccc(OC)c(S(=O)(=O)NCc2cc(-c3ccccc3)no2)c1	-	-	-	-	-	-
CC(=O)n1cc(/C=N/NC(=O)c2cccc(O)c2)c2ccccc21	-22.6	-	-	-	-	-
CC(=NNC(N)=S)c1ccc2cc3c(cc2c1)OCO3	-	-	-	-	-	-
Cc1cccc(NC(=O)c2ccc([N+](=O)[O-])o2)c1C	-	-	-	-	-	-
Cc1nc(N)c(CC(Br)CBr)c(Cl)n1 (centres undefined)	-38.4	-	-	.	.	-
CC(C)CCNc1nc(N)c([N+](=O)[O-])c(NCCO)n1	-	.	-	-	-	-
COc1cc2c(cc1[N+](=O)[O-])-c1ccccc1C2	.	-	-	-	.	.
O=C(N[C@@H]1CC[C@@H](CCn2cc(-c3ccc(F)cc3)nn2)O[C@@H]1CO)c1cnccn1	-	-	-	-	-	-
O=C(NC(=S)NC1CCCC1)c1ccccc1	-26.0	-	-	-	.	-
Cc1ccc(S(=O)(=O)N2C[C@@H](O)COC[C@H]3O[C@@H](CC(=O)NCC4CCCCC4)CC[C@@H]32)cc1	-	-	53	-	-	-

Compound activity deposited in PubChem by Broad Institute.
